For five compounds, EC50, IC50 and selectivity ratio results are on record in ChEMBL document CHEMBL1155597, “Activity of extracts and isolated naphthoquinones from Kigelia pinnata against Plasmodium falciparum” (J Nat Prod, 2000).

One data set deals with KB. The data set is described as follows: Cytotoxicity against human KB cells after 48 hrs by MTT assay. The class given is functional. As to conditions: read-out: ED50 (the source's name). Put shortly: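 KB human oral epidermal carcinoma cells in DMEM glutamax-1 + 10% HIFCS, 37 °C, 5% CO2. Log-phase cells seeded at 25 000/well and left 24 h to attach. Compounds added from DMSO (≤0.5% final), 200 to 0.064 μg/mL in 5-fold series, triplicate. After 48 h, MTT added for 4 h, formazan dissolved in DMSO, A540 blank-subtracted. Growth expressed as % of untreated control.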

The subject of data set [1] is Plasmodium falciparum. Description: Antimalarial activity after 48 hrs against chloroquine-sensitive Plasmodium falciparum T9-96 by LDH reporter assay. The following applies: T9-96, 48 h. In kind it is functional, organism-based. The procedure, abridged: (§1)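 Asexual cultures kept in 5% A+ human red cells in RPMI 1640 with HEPES, glucose, NaHCO3, hypoxanthine, gentamycin and 10% A+ human serum under 1% O2/3% CO2/96% N2 at 37 °C. Ring-stage blood (1% parasitemia, 2% hematocrit) exposed 48 h to compounds at 50 µg/mL to 1.63 ng/mL final (2-fold). Modified LDH read-out: Malstat, then NBT/phenazine ethosulfate, absorbance at 650 nm. Tested twice in triplicate; IC50 ± SD.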
For orientation: A reporter such as luciferase makes a cellular process visible.

The test system of data set [2] is Plasmodium falciparum. The data set is described as follows: Antimalarial activity after 48 hrs against chloroquine-resistant Plasmodium falciparum K1 by LDH reporter assay. The class given is functional, organism-based. As to conditions: K1, 48 h. Put shortly: as §1
The nature of data set [3]: Selectivity ratio of ED50 for KB cells to IC50 for Plasmodium falciparum K1. The class given is ADME, cell-based. The following applies: human, KB cells (cytotoxicity) versus Plasmodium falciparum K1. The procedure, abridged:
(§2)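 Ratio of KB ED50 to P. falciparum IC50. KB ED50 comes from the 48 h MTT assay. Parasite IC50 comes from a 48 h modified lactate dehydrogenase assay on ring-stage cultures (1% parasitemia, 2% hematocrit, A+ human RBC), 37 °C, 1% O2/3% CO2/96% N2. Compounds tested at 50 μg/mL to 1.63 ng/mL in 2-fold dilutions, twice in triplicate, with NBT/PES read at 650 nm.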

Data set [4] is described as follows: Selectivity ratio of ED50 for KB cells to IC50 for Plasmodium falciparum T9-96. The following applies: human, KB cells (cytotoxicity) versus Plasmodium falciparum T9-96. The class given is ADME, cell-based. The procedure, abridged: as §2

For `CCN(CC)CCCC(C)Nc1ccnc2cc(Cl)ccc12` (stereo unspecified) [CHLOROQUINE PHOSPHATE], the EC50 in the data set with KB amounted to 43.9 µM.
What is called IC50 is the concentration at which inhibition is half-maximal. Low readings indicate higher potency, high ones lower potency. For `CC1=C2C=C3C(=O)c4ccc(O)cc4C(=O)C3(O)C(C)=C2CC1` (stereo unspecified) [KIGELINOL], the concentration for half-maximal inhibition (IC50) came out at 15.2 µM in the data set with Plasmodium falciparum [1] and 16.7 µM in the data set on Plasmodium falciparum [2]. Moreover, in the data set on KB, the EC50 came out at 148 µM. Besides, the selectivity ratio worked out at 8.88 in data set [3] and 9.74 in data set [4].
As to `C[C@]12CC[C@@H]3[C@H]1C=C1C(=O)c4cc(O)ccc4C(=O)[C@@]1(O2)[C@]3(C)C=O` [ISOPINNATAL], the IC50 came to 1.55 µM in the data set on Plasmodium falciparum [1] and 0.763 µM in the data set with Plasmodium falciparum [2]. For the same compound, the EC50 in the data set with KB was 14.8 µM. Besides, the figures for the selectivity ratio in data set [3] and in data set [4] were 19.4 and 9.54, respectively.
Turning to `CC(O)c1cc2c(o1)C(=O)c1ccccc1C2=O` (stereo unspecified), the results for the 50% inhibitory concentration (IC50) with Plasmodium falciparum [1] and in the data set with Plasmodium falciparum [2] were 0.718 µM and 0.627 µM, respectively. Further, in the data set on KB, the EC50 stood at 3.9 µM. Further, the figures for the selectivity ratio in data set [3] and in data set [4] were 6.18 and 5.4, respectively.
Consider `CC1=C2C=C3C(=O)c4cc(O)ccc4C(=O)C3(O)C(C)=C2CC1` (stereo unspecified) [ISOKIGELINOL], for which the results for the IC50 with Plasmodium falciparum [1] and in the data set on Plasmodium falciparum [2] were 11.9 µM and 15.2 µM, respectively. Also, the EC50 in the data set with KB came to 167 µM. The selectivity ratio in data set [3] was 12.7; in data set [4] it was 14.
